ChEMBL document CHEMBL2157889, “Design, synthesis and biological evaluation of heterocyclic azoles derivatives containing pyrazine moiety as potential telomerase inhibitors” (Bioorg Med Chem, 2012)

How the values were obtained:
HeLa = assay: Antiproliferative activity against human HeLa cells after 48 hrs by MTT method; format: functional, cell-based
[1] = Antiproliferative activity against human SW1116 cells after 48 hrs by MTT method; format: functional, cell-based; settings: SW 1116, 48 h
HepG2 [2] = assay: Antiproliferative activity against human HepG2 cells after 48 hrs by MTT method; format: functional, cell-based; settings: HepG2, 48 h
BGC-823 = assay: Antiproliferative activity against human BGC823 cells after 48 hrs by MTT method; format: functional, cell-based; settings: BGC-823, 48 h
In short: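 MTT assay. Cells were seeded at 10⁴ per well and held 24 h at 37 °C with 5% CO₂. […] After 48 h, 5 mg/mL MTT in PBS was added for 4 h. Formazan was dissolved in DMSO and absorbance read at 490 nm.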

[3] = biological target: Telomerase reverse transcriptase (Homo sapiens, UniProt O14746); assay: Inhibition of telomerase in human HepG2 cells after 24 hrs by TRAP-PCR-ELISA assay; format: cell-based
In short: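 Cells in serum/penicillin/streptomycin medium (37 °C, 5% CO₂) were seeded at 5×10⁴ per T25 flask and allowed to adhere. After 24 h treatment, cells were lysed in RIPA buffer on ice for 30 min and spun at 12,000 g for 20 min at 4 °C. For the kit-based TRAP-PCR-ELISA, PCR ran 94 °C 120 s, then 35 cycles of 94/50/72 °C. Product was hybridised to a DIG probe, captured via biotin-streptavidin, detected with peroxidase anti-DIG, and read at 490 nm.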

HepG2 [4] = assay: Induction of apoptosis in human HepG2 cells assessed as early apoptotic cells at 0.5 uM after 24 hrs by annexin VeFITC/PI-based flow cytometry (reference value: 3.28 %); format: functional
HepG2 [5] = assay: Induction of apoptosis in human HepG2 cells assessed as viable cells at 1 uM after 24 hrs by annexin VeFITC/PI-based flow cytometry (reference value: 89.18 %); format: functional; settings: HepG2, 24 h, read-out: Activity
HepG2 [6] = assay: Induction of apoptosis in human HepG2 cells assessed as late apoptotic cells at 1 uM after 24 hrs by annexin VeFITC/PI-based flow cytometry (reference value: 6.84 %); format: functional
HepG2 [7] = assay: Induction of apoptosis in human HepG2 cells assessed as early apoptotic cells at 0.25 uM after 24 hrs by annexin VeFITC/PI-based flow cytometry (reference value: 3.28 %); format: functional
HepG2 [8] = assay: Induction of apoptosis in human HepG2 cells assessed as necrotic cells at 2 uM after 24 hrs by annexin VeFITC/PI-based flow cytometry (reference value: 0.7 %); format: functional
HepG2 [9] = assay: Induction of apoptosis in human HepG2 cells assessed as late apoptotic cells at 0.25 uM after 24 hrs by annexin VeFITC/PI-based flow cytometry (reference value: 6.84 %); format: functional
HepG2 [10] = assay: Induction of apoptosis in human HepG2 cells after 24 hrs by annexin VeFITC/PI-based flow cytometry; format: functional, cell-based
HepG2 [11] = assay: Induction of apoptosis in human HepG2 cells assessed as late apoptotic cells at 0.5 uM after 24 hrs by annexin VeFITC/PI-based flow cytometry (reference value: 6.84 %); format: functional
HepG2 [12] = assay: Induction of apoptosis in human HepG2 cells assessed as early apoptotic cells at 1 uM after 24 hrs by annexin VeFITC/PI-based flow cytometry (reference value: 3.28 %); format: functional
HepG2 [13] = assay: Induction of apoptosis in human HepG2 cells assessed as necrotic cells at 0.25 uM after 24 hrs by annexin VeFITC/PI-based flow cytometry (reference value: 0.7 %); format: functional
HepG2 [14] = assay: Induction of apoptosis in human HepG2 cells assessed as viable cells at 2 uM after 24 hrs by annexin VeFITC/PI-based flow cytometry (reference value: 89.18 %); format: functional; settings: HepG2, 24 h, read-out: Activity
HepG2 [15] = assay: Induction of apoptosis in human HepG2 cells assessed as viable cells at 0.25 uM after 24 hrs by annexin VeFITC/PI-based flow cytometry (reference value: 89.18 %); format: functional; settings: HepG2, 24 h, read-out: Activity
HepG2 [16] = assay: Induction of apoptosis in human HepG2 cells assessed as viable cells at 0.5 uM after 24 hrs by annexin VeFITC/PI-based flow cytometry (reference value: 89.18 %); format: functional; settings: HepG2, 24 h, read-out: Activity
HepG2 [17] = assay: Induction of apoptosis in human HepG2 cells assessed as early apoptotic cells at 2 uM after 24 hrs by annexin VeFITC/PI-based flow cytometry (reference value: 3.28 %); format: functional
HepG2 [18] = assay: Induction of apoptosis in human HepG2 cells assessed as necrotic cells at 1 uM after 24 hrs by annexin VeFITC/PI-based flow cytometry (reference value: 0.7 %); format: functional
HepG2 [19] = assay: Induction of apoptosis in human HepG2 cells assessed as late apoptotic cells at 2 uM after 24 hrs by annexin VeFITC/PI-based flow cytometry (reference value: 6.84 %); format: functional
HepG2 [20] = assay: Induction of apoptosis in human HepG2 cells assessed as necrotic cells at 0.5 uM after 24 hrs by annexin VeFITC/PI-based flow cytometry (reference value: 0.7 %); format: functional

Sequence of Telomerase reverse transcriptase (O14746 whole entry): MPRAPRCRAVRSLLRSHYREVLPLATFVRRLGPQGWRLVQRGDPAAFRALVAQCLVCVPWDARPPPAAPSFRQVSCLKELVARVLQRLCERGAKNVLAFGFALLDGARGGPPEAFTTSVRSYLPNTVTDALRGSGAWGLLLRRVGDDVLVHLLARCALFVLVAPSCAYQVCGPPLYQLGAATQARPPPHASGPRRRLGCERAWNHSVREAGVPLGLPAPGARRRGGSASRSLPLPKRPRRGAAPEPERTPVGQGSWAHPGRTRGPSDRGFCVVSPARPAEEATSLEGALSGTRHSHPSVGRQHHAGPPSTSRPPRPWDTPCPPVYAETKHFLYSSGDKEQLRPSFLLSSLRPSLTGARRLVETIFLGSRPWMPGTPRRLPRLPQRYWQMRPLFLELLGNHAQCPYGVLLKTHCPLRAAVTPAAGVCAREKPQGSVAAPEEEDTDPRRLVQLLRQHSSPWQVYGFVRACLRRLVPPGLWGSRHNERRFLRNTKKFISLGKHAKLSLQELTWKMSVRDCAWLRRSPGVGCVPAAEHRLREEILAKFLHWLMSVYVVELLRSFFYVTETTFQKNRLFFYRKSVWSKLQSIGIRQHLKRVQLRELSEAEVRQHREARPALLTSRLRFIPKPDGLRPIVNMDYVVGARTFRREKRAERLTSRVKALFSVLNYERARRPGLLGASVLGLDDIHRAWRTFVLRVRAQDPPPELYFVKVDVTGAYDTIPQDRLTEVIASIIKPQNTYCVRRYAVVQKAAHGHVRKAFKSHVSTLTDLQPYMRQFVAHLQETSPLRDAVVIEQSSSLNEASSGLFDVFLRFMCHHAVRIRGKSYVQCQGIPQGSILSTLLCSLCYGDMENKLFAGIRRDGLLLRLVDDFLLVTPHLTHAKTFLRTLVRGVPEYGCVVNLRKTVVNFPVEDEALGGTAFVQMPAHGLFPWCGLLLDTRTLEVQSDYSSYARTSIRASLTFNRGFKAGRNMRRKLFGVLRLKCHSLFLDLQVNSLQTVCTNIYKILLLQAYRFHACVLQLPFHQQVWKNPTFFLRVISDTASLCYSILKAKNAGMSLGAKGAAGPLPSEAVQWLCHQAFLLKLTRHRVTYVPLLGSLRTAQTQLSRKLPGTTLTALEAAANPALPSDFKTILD

Row | SMILES | IC50 (HeLa) [µM] | IC50 [1] [µM] | IC50 (HepG2 [2]) [µM] | IC50 (BGC-823) [µM] | IC50 [3] [µM] | also measured
1 | Fc1ccc(CSc2nnc(-c3cnccn3)s2)c(F)c1 | 20.9 | 5.18 | 9.63 | 14.5 |  | 
2 | Clc1ccccc1CSc1nnc(-c2cnccn2)n1-c1ccccc1 | > 50 | 18.1 | 18.8 | 34.7 |  | 
3 | Fc1cccc(F)c1CSc1nnc(-c2cnccn2)s1 | 29.2 | 16.8 | 6.9 | 18.6 |  | 
4 | Fc1cccc(F)c1CSc1nnc(-c2cnccn2)o1 | > 50 | 23.8 | 17.1 | > 50 |  | 
5 | Clc1ccc(CSc2nnc(-c3cnccn3)o2)cc1 | 24.6 | 17.3 | 11.5 | 30 |  | 
6 | CN[C@@H]1C[C@H]2O[C@@](C)([C@@H]1OC)n1c3ccccc3c3c4c(c5c6ccccc6n2c5c31)C(=O)NC4 [STAUROSPORINE] |  |  |  | 6.83 |  | 
7 | Brc1cccc(CSc2nnc(-c3cnccn3)n2-c2ccccc2)c1 | 9.58 | 5.03 | 10.6 | 18.3 |  | 
8 | Fc1ccccc1CSc1nnc(-c2cnccn2)o1 | 25.3 | 16.8 | 12.5 | 18.2 |  | 
9 | Fc1ccc(CSc2nnc(-c3cnccn3)s2)cc1 | > 50 | 17.1 | 10.1 | 29.3 | 12.1 | 
10 | Clc1ccc(CSc2nnc(-c3cnccn3)s2)cc1 | 18.9 | 4.77 | 6.23 | 13.4 | 7.88 | 
11 | Brc1cccc(CSc2nnc(-c3cnccn3)s2)c1 | 5.43 | 5.26 | 1.79 | 16.7 | 1.54 | 
12 | Brc1ccccc1CSc1nnc(-c2cnccn2)n1-c1ccccc1 | > 50 | 19.4 | 11.6 | 36.2 |  | 
13 | Brc1ccc(CSc2nnc(-c3cnccn3)o2)cc1 | 21.6 | 14.4 | 13.2 | 25.7 |  | 
14 | Clc1ccccc1CSc1nnc(-c2cnccn2)o1 | 23 | 15.1 | 12.3 | 27.7 |  | 
15 | Fc1ccc(CSc2nnc(-c3cnccn3)n2-c2ccccc2)c(F)c1 | 12.5 | 4.65 | 10.4 | 17.8 |  | 
16 | Clc1cccc(CSc2nnc(-c3cnccn3)o2)c1 | 14.6 | 7.88 | 7.5 | 15.8 | 6.38 | 
17 | Brc1cccc(CSc2nnc(-c3cnccn3)o2)c1 | 30.3 | 5.06 | 5.79 | 11.5 | 3.59 | 
18 | Brc1ccc(CSc2nnc(-c3cnccn3)s2)cc1 | 12.4 | 1.47 | 0.78 | 25.2 | 1.24 | Activity (HepG2 [4]): 11.48%; viability at 1 µM (HepG2 [5]): 50.3%; Activity (HepG2 [6]): 30.6%; Activity (HepG2 [7]): 4.36%; Activity (HepG2 [8]): 2.82%; Activity (HepG2 [9]): 8.62%; Activity (HepG2 [10]): Dose-dependent effect; Activity (HepG2 [11]): 24.02%; Activity (HepG2 [12]): 14.96%; Activity (HepG2 [13]): 1.72%; viability at 2 µM (HepG2 [14]): 44.5%; viability at 0.25 µM (HepG2 [15]): 85.3%; viability at 0.5 µM (HepG2 [16]): 60.9%; Activity (HepG2 [17]): 17.54%; Activity (HepG2 [18]): 4.18%; Activity (HepG2 [19]): 35.16%; Activity (HepG2 [20]): 3.62%

Row | SMILES | IC50 (HeLa) [µM] | IC50 [1] [µM] | IC50 (HepG2 [2]) [µM] | IC50 (BGC-823) [µM] | IC50 [3] [µM] | also measured
19 | Fc1ccccc1CSc1nnc(-c2cnccn2)n1-c1ccccc1 | 44.1 | 18.8 | 19.3 | > 50 | 17.6 | 
20 | c1ccc(CSc2nnc(-c3cnccn3)n2-c2ccccc2)cc1 | 35.6 | 15.4 | 17.1 | > 50 |  | 
21 | Fc1ccccc1CSc1nnc(-c2cnccn2)s1 | 32.7 | 6.77 | 9.52 | 18.4 |  | 
22 | O=c1[nH]cc(F)c(=O)[nH]1 [FLUOROURACIL] | 3.25 | 2.41 | 1.3 |  |  | 
23 | Brc1ccc(CSc2nnc(-c3cnccn3)n2-c2ccccc2)cc1 | 8.63 | 6.21 | 11.4 | 19.8 | 7.13 | 
24 | Clc1cccc(CSc2nnc(-c3cnccn3)s2)c1 | 29.7 | 12.1 | 7.03 | 14.7 | 3.12 | 
25 | Fc1cccc(F)c1CSc1nnc(-c2cnccn2)n1-c1ccccc1 | > 50 | 24.1 | 22.6 | > 50 | 24.2 | 
26 | Fc1ccc(CSc2nnc(-c3cnccn3)o2)c(F)c1 | 26.7 | 19.3 | 14.4 | 33 |  | 
27 | Clc1cccc(CSc2nnc(-c3cnccn3)n2-c2ccccc2)c1 | 13.5 | 6.61 | 19.6 | 20.3 |  | 
28 | Clc1ccc(CSc2nnc(-c3cnccn3)n2-c2ccccc2)cc1 | > 50 | 12.5 | 15.3 | 27.7 | 13.4 | 
29 | Clc1ccccc1CSc1nnc(-c2cnccn2)s1 | 28.9 | 7.53 | 10.8 | 20.3 |  | 
30 | Brc1ccccc1CSc1nnc(-c2cnccn2)o1 | 8.89 | 2.46 | 4.22 | 17.6 | 3.55 | 
31 | c1ccc(CSc2nnc(-c3cnccn3)o2)cc1 | 21.1 | 34 | 11.2 | 25 |  | 
32 | Fc1ccc(CSc2nnc(-c3cnccn3)o2)cc1 | 41.6 | 22.7 | 16.5 | > 50 | 17.1 | 
33 | Fc1ccc(CSc2nnc(-c3cnccn3)n2-c2ccccc2)cc1 | 7.3 | 4.12 | 10.1 | 27.2 | 15 | 
34 | Brc1ccccc1CSc1nnc(-c2cnccn2)s1 | 21.3 | 6.95 | 9.81 | 18.9 | 3.97 | 
35 | c1ccc(CSc2nnc(-c3cnccn3)s2)cc1 | 34.4 | 7.88 | 11.3 | 21.2 |  | 
